This passage reports IC50 and Emax results from ChEMBL document CHEMBL1138520, “Molecular and conformational determinants of pituitary adenylate cyclase-activating polypeptide (PACAP) for activation of the PAC1 receptor” (J Med Chem, 2009).

Where a SMILES comes first, the peptide text is derived from it.

The first experiment has as its target T1, Pituitary adenylate cyclase-activating polypeptide type I receptor (Homo sapiens, UniProt P41586). The experiment is described as follows: Displacement of [125I]Ac-PACAP27 from human recombinant PAC1 receptor expressed in CHO cells by gamma- counter. The format is cell-based. On the technique in general: In a radioligand displacement assay an active substance lowers the binding of a labelled ligand.
Target sequence in this assay (P41586 whole entry): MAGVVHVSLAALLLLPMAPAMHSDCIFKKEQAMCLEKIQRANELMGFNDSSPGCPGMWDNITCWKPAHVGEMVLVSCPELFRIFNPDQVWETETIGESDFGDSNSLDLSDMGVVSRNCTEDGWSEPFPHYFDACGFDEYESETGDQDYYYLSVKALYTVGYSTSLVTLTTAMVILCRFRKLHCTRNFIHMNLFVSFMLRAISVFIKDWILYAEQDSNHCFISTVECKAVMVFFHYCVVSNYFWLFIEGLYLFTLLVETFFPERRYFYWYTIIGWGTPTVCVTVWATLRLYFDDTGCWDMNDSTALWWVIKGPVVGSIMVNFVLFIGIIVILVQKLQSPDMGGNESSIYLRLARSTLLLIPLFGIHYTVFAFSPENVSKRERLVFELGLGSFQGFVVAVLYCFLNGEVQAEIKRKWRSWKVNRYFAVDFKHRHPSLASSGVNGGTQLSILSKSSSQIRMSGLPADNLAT
On to `CC[C@@H](C)[C@@H](NC(=O)CNC(=O)[C@H](CC(=O)O)NC(=O)[C@H](CO)NC(=O)[C@@H](N)Cc1cnc[nH]1)C(=O)N[C@@H](Cc1ccccc1)C(=O)N[C@H](C(=O)N[C@@H](CC(=O)O)C(=O)N[C@@H](CO)C(=O)N[C@@H](Cc1ccc(O)cc1)C(=O)N[C@@H](CO)C(=O)N[C@@H](CCCNC(=N)N)C(=O)N[C@@H](Cc1ccc(O)cc1)C(=O)N[C@@H](CCCNC(=N)N)C(=O)N[C@@H](CCCCN)C(=O)N[C@@H](CCC(N)=O)C(=O)N[C@@H](CCSC)C(=O)N[C@@H](C)C(=O)N[C@H](C(=O)N[C@@H](CCCCN)C(=O)N[C@@H](CCCCN)C(=O)N[C@@H](Cc1ccc(O)cc1)C(=O)N[C@@H](CC(C)C)C(=O)N[C@@H](C)C(=O)N[C@@H](C)C(=O)N[C@H](C(=O)N[C@@H](CC(C)C)C(=O)NCC(=O)N[C@@H](CCCCN)C(=O)N[C@@H](CCCNC(=N)N)C(=O)N[C@@H](Cc1ccc(O)cc1)C(=O)N[C@@H](CCCCN)C(=O)N[C@@H](CCC(N)=O)C(=O)N[C@@H](CCCNC(=N)N)C(=O)N[C@H](C(=O)N[C@@H](CCCCN)C(=O)N[C@@H](CC(N)=O)C(=O)N[C@@H](CCCCN)C(N)=O)C(C)C)C(C)C)C(C)C)[C@@H](C)O`, for which the IC50 (as a rule, the concentration at which inhibition is half-maximal) was 0.122 µM.

A further experiment addresses T1, Pituitary adenylate cyclase-activating polypeptide type I receptor. The experiment in a line: Agonist activity at human recombinant PAC1 receptor expressed in CHO cells assessed as PACAP38-induced calcium mobilization by FLIPR assay relative to PACAP38. The format is functional, cell-based. In a few lines:
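CHO cells stably expressing recombinant human PAC1, plated 24 h before assay, loaded with fluo-4 AM for 60 min at 37 °C in the dark, then rinsed into HBSS for 15 min at 37 °C. Peptide was added 18 s into a 150 s read (ex 480/em 525 nm), at final concentrations of 1 × 10-12 to 1 × 10^-5 M. Response was normalised to 1 × 10^-5 M PACAP38 on each plate. EC50 and efficacy came from nonlinear regression; 4-10 independent assays in duplicate.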
On the technique in general: A change in cytosolic calcium serves as a functional read-out for many receptors and channels.
Target sequence in this assay (P41586 21-468 limits assumed): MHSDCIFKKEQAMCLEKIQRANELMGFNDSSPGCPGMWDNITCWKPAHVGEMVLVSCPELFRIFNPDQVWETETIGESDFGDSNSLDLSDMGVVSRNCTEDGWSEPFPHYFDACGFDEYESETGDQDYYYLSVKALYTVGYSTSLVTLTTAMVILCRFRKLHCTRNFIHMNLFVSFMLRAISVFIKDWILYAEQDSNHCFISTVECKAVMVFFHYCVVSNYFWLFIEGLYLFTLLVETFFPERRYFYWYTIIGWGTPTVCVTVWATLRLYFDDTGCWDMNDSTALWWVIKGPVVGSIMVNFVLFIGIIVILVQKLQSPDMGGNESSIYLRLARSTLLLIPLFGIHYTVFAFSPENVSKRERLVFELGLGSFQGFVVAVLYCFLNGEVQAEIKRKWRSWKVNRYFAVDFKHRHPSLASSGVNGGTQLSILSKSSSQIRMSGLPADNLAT
As to `CC[C@H](C)[C@H](NC(=O)CNC(=O)[C@H](CC(=O)O)NC(=O)[C@H](CO)NC(=O)[C@@H](N)Cc1cnc[nH]1)C(=O)N[C@@H](Cc1ccccc1)C(=O)N[C@@H](C(=O)N[C@@H](CC(=O)O)C(=O)N[C@@H](CO)C(=O)N[C@@H](Cc1ccc(O)cc1)C(=O)N[C@@H](CO)C(=O)N[C@@H](CCCNC(=N)N)C(=O)N[C@@H](Cc1ccc(O)cc1)C(=O)N[C@@H](CCCNC(=N)N)C(=O)N[C@@H](CCCCN)C(=O)N[C@@H](CCC(N)=O)C(=O)N[C@@H](CCSC)C(=O)N[C@@H](C)C(=O)N[C@H](C(=O)N[C@@H](CCCCN)C(=O)N[C@@H](CCCCN)C(=O)N[C@@H](Cc1ccc(O)cc1)C(=O)N[C@@H](CC(C)C)C(=O)N[C@@H](C)C(=O)N[C@@H](C)C(=O)N[C@H](C(=O)N[C@@H](CC(C)C)C(=O)NCC(=O)N[C@@H](CCCCN)C(=O)N[C@@H](CCCNC(=N)N)C(=O)N[C@@H](Cc1ccc(O)cc1)C(=O)N[C@@H](CCCCN)C(=O)N[C@@H](CCC(N)=O)C(=O)N[C@@H](CCCNC(=N)N)C(=O)N[C@H](C(=O)N[C@@H](CCCCN)C(=O)N[C@@H](CC(N)=O)C(=O)N[C@@H](CCCCN)C(N)=O)C(C)C)C(C)C)C(C)C)[C@@H](C)O`, the Emax (commonly the greatest response seen or fitted, relative to the assay's reference) turned out to be 63.3%. For the compound `CC[C@H](C)[C@H](NC(=O)CNC(=O)[C@H](CC(=O)O)NC(=O)[C@H](CO)NC(=O)[C@@H](N)Cc1cn(C)cn1)C(=O)N[C@@H](Cc1ccccc1)C(=O)N[C@H](C(=O)N[C@@H](CC(=O)O)C(=O)N[C@@H](CO)C(=O)N[C@@H](Cc1ccc(O)cc1)C(=O)N[C@@H](CO)C(=O)N[C@@H](CCCNC(=N)N)C(=O)N[C@@H](Cc1ccc(O)cc1)C(=O)N[C@@H](CCCNC(=N)N)C(=O)N[C@@H](CCCCN)C(=O)N[C@@H](CCC(N)=O)C(=O)N[C@@H](CCSC)C(=O)N[C@@H](C)C(=O)N[C@H](C(=O)N[C@@H](CCCCN)C(=O)N[C@@H](CCCCN)C(=O)N[C@@H](Cc1ccc(O)cc1)C(=O)N[C@@H](CC(C)C)C(=O)N[C@@H](C)C(=O)N[C@@H](C)C(=O)N[C@H](C(=O)N[C@@H](CC(C)C)C(N)=O)C(C)C)C(C)C)[C@@H](C)O`, the Emax was 31.9%. On to `CC[C@H](C)[C@H](NC(=O)CNC(=O)[C@H](CC(=O)O)NC(=O)[C@H](CO)NC(=O)[C@@H](N)Cc1cnc[nH]1)C(=O)N[C@@H](Cc1ccccc1)C(=O)N[C@H](C(=O)N[C@@H](CC(=O)O)C(=O)N[C@@H](CO)C(=O)N[C@@H](Cc1ccc(O)cc1)C(=O)N[C@@H](CO)C(=O)N[C@@H](CCCNC(=N)N)C(=O)N[C@@H](Cc1ccc(O)cc1)C(=O)N[C@@H](CCCNC(=N)N)C(=O)N[C@@H](CCCCN)C(=O)N[C@@H](CCC(N)=O)C(=O)N[C@@H](CCSC)C(=O)N[C@@H](C)C(=O)N[C@H](C(=O)N[C@@H](CCCCN)C(=O)N[C@@H](CCCCN)C(=O)N[C@@H](Cc1ccc(O)cc1)C(=O)N[C@@H](CC(C)C)C(=O)N[C@@H](C)C(=O)N[C@@H](C)C(=O)N[C@H](C(=O)N[C@@H](CC(C)C)C(=O)NCC(=O)N[C@@H](CCCCN)C(=O)N[C@@H](CCCNC(=N)N)C(=O)N[C@@H](Cc1ccc(O)cc1)C(=O)N[C@@H](CCCCN)C(=O)N[C@@H](CCC(N)=O)C(=O)N[C@@H](CCCNC(=N)N)C(=O)N[C@H](C(=O)N[C@@H](CCCCN)C(=O)N[C@@H](CC(N)=O)C(=O)N[C@@H](CCCCN)C(N)=O)C(C)C)C(C)C)C(C)C)[C@@H](C)O`, for which the Emax worked out at 100%.

Turning to `CC[C@H](C)[C@@H](NC(=O)CNC(=O)[C@H](CC(=O)O)NC(=O)[C@H](CO)NC(=O)[C@@H](N)Cc1cnc[nH]1)C(=O)N[C@@H](Cc1ccccc1)C(=O)N[C@H](C(=O)N[C@@H](CC(=O)O)C(=O)N[C@@H](CO)C(=O)N[C@@H](Cc1ccc(O)cc1)C(=O)N[C@@H](CO)C(=O)N[C@@H](CCCNC(=N)N)C(=O)N[C@@H](Cc1ccc(O)cc1)C(=O)N[C@@H](CCCNC(=N)N)C(=O)N[C@@H](CCCCN)C(=O)N[C@@H](CCC(N)=O)C(=O)N[C@@H](CCSC)C(=O)N[C@@H](C)C(=O)N[C@H](C(=O)N[C@@H](CCCCN)C(=O)N[C@@H](CCCCN)C(=O)N[C@@H](Cc1ccc(O)cc1)C(=O)N[C@@H](CC(C)C)C(=O)N[C@@H](C)C(=O)N[C@@H](C)C(=O)N[C@H](C(=O)N[C@@H](CC(C)C)C(=O)NCC(=O)N[C@@H](CCCCN)C(=O)N[C@@H](CCCNC(=N)N)C(=O)N[C@@H](Cc1ccc(O)cc1)C(=O)N[C@@H](CCCCN)C(=O)N[C@@H](CCC(N)=O)C(=O)N[C@@H](CCCNC(=N)N)C(=O)N[C@H](C(=O)N[C@@H](CCCCN)C(=O)N[C@@H](CC(N)=O)C(=O)N[C@@H](CCCCN)C(N)=O)C(C)C)C(C)C)C(C)C)[C@@H](C)O`, the Emax was 76.2%.

As to `CC[C@H](C)[C@H](NC(=O)CNC(=O)[C@H](CC(=O)O)NC(=O)[C@H](CO)NC(=O)[C@@H](N)Cc1cn(C)cn1)C(=O)N[C@@H](Cc1ccccc1)C(=O)N[C@H](C(=O)N[C@@H](CC(=O)O)C(=O)N[C@@H](CO)C(=O)N[C@@H](Cc1ccc(O)cc1)C(=O)N[C@@H](CO)C(=O)N[C@@H](CCCNC(=N)N)C(=O)N[C@@H](Cc1ccc(O)cc1)C(=O)N[C@@H](CCCNC(=N)N)C(=O)N[C@@H](CCCCN)C(=O)N[C@@H](CCC(N)=O)C(=O)N[C@@H](CCSC)C(=O)N[C@@H](C)C(=O)N[C@H](C(=O)N[C@@H](CCCCN)C(=O)N[C@@H](CCCCN)C(=O)N[C@@H](Cc1ccc(O)cc1)C(=O)N[C@@H](CC(C)C)C(=O)N[C@@H](C)C(=O)N[C@@H](C)C(=O)N[C@H](C(=O)N[C@@H](CC(C)C)C(=O)NCC(=O)N[C@@H](CCCCN)C(=O)N[C@@H](CCCNC(=N)N)C(=O)N[C@@H](Cc1ccc(O)cc1)C(=O)N[C@@H](CCCCN)C(=O)N[C@@H](CCC(N)=O)C(=O)N[C@@H](CCCNC(=N)N)C(=O)N[C@H](C(=O)N[C@@H](CCCCN)C(=O)N[C@@H](CC(N)=O)C(=O)N[C@@H](CCCCN)C(N)=O)C(C)C)C(C)C)C(C)C)[C@@H](C)O`, the Emax was found to be 18.2%. Turning to `CC[C@H](C)[C@H](NC(=O)CNC(=O)[C@H](CC(=O)O)NC(=O)[C@H](CO)NC(=O)[C@H](C)N)C(=O)N[C@@H](Cc1ccccc1)C(=O)N[C@H](C(=O)N[C@@H](CC(=O)O)C(=O)N[C@@H](CO)C(=O)N[C@@H](Cc1ccc(O)cc1)C(=O)N[C@@H](CO)C(=O)N[C@@H](CCCNC(=N)N)C(=O)N[C@@H](Cc1ccc(O)cc1)C(=O)N[C@@H](CCCNC(=N)N)C(=O)N[C@@H](CCCCN)C(=O)N[C@@H](CCC(N)=O)C(=O)N[C@@H](CCSC)C(=O)N[C@@H](C)C(=O)N[C@H](C(=O)N[C@@H](CCCCN)C(=O)N[C@@H](CCCCN)C(=O)N[C@@H](Cc1ccc(O)cc1)C(=O)N[C@@H](CC(C)C)C(=O)N[C@@H](C)C(=O)N[C@@H](C)C(=O)N[C@H](C(=O)N[C@@H](CC(C)C)C(=O)NCC(=O)N[C@@H](CCCCN)C(=O)N[C@@H](CCCNC(=N)N)C(=O)N[C@@H](Cc1ccc(O)cc1)C(=O)N[C@@H](CCCCN)C(=O)N[C@@H](CCC(N)=O)C(=O)N[C@@H](CCCNC(=N)N)C(=O)N[C@H](C(=O)N[C@@H](CCCCN)C(=O)N[C@@H](CC(N)=O)C(=O)N[C@@H](CCCCN)C(N)=O)C(C)C)C(C)C)C(C)C)[C@@H](C)O` (H-ASDGIFTDSYSRYRKQMAVKKYLAAVLGKRYKQRVKNK-NH2), the Emax is 82.6%.

With `CC[C@H](C)[C@H](NC(=O)CNC(=O)[C@H](CC(=O)O)NC(=O)[C@H](CO)NC(=O)[C@@H](N)Cc1cncn1C)C(=O)N[C@@H](Cc1ccccc1)C(=O)N[C@H](C(=O)N[C@@H](CC(=O)O)C(=O)N[C@@H](CO)C(=O)N[C@@H](Cc1ccc(O)cc1)C(=O)N[C@@H](CO)C(=O)N[C@@H](CCCNC(=N)N)C(=O)N[C@@H](Cc1ccc(O)cc1)C(=O)N[C@@H](CCCNC(=N)N)C(=O)N[C@@H](CCCCN)C(=O)N[C@@H](CCC(N)=O)C(=O)N[C@@H](CCSC)C(=O)N[C@@H](C)C(=O)N[C@H](C(=O)N[C@@H](CCCCN)C(=O)N[C@@H](CCCCN)C(=O)N[C@@H](Cc1ccc(O)cc1)C(=O)N[C@@H](CC(C)C)C(=O)N[C@@H](C)C(=O)N[C@@H](C)C(=O)N[C@H](C(=O)N[C@@H](CC(C)C)C(=O)NCC(=O)N[C@@H](CCCCN)C(=O)N[C@@H](CCCNC(=N)N)C(=O)N[C@@H](Cc1ccc(O)cc1)C(=O)N[C@@H](CCCCN)C(=O)N[C@@H](CCC(N)=O)C(=O)N[C@@H](CCCNC(=N)N)C(=O)N[C@H](C(=O)N[C@@H](CCCCN)C(=O)N[C@@H](CC(N)=O)C(=O)N[C@@H](CCCCN)C(N)=O)C(C)C)C(C)C)C(C)C)[C@@H](C)O`, the Emax amounted to 87.6%.
